High-throughput results deposited in PubChem by several laboratories.
Myeloid diff 2 = promotes myeloid progenitor differentiation. ER-HoxA9 myeloid progenitors, lysozyme-GFP differentiation, flow cytometry. calls only at 10 µM. 1% of 360,000 active. AID 624256;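 active means normalized GFP-positive differentiation at or above the plate's own cutoff, the solvent-only control mean plus 3 SD; inconclusive means no clear call, values can overlap the other calls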;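 further: cells exposed to compound for four days before flow analysis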
T cell modulator = T cell immune modulators affecting CD8 T cell-vesicle binding; 2C CD8+ T cell-vesicle binding, flow cytometry; hits give low values; response (vesicle binding), % at 7 µM; 0.068% of 330,000 active;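 active means response, share of CD8 T cells binding vesicles, and their 90th percentile fluorescence all below set limits, cut at about 80% in these data, passing the limit was not always enough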;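 further: values below 100% mean blocked vesicle binding to the CD8+ T cells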
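incubation = binding step 1.5 h, 37 °C, antibody labelling 20 min, ice | test system = 2C mouse CD8+ T cells | read-out basis = percent CD8+ FL2 mean versus row control | controls = Peptide-free naked vesicles (low) and QL9 vesicles with 0.7% DMSO vehicle (high) | detection = flow cytometry of vesicle-bound cells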
Pemphigus Ab inh = inhibitors of pemphigus antibody binding to human desmoglein-3. P32926. DSG3-coupled beads, scFv-anti-DSG3-GFP binding, flow cytometry; hits give low values. binding (percent of control), % at 10 µM. 0.48% of 310,000 active. AID 588358;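 active means binding more than 3 SD below its plate's average and above zero; inconclusive means below that plate limit but binding exactly zero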;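 further: hits lower antibody fragment binding to DSG3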
Target sequence (P32926 whole entry, looked up, the tested form may be a part): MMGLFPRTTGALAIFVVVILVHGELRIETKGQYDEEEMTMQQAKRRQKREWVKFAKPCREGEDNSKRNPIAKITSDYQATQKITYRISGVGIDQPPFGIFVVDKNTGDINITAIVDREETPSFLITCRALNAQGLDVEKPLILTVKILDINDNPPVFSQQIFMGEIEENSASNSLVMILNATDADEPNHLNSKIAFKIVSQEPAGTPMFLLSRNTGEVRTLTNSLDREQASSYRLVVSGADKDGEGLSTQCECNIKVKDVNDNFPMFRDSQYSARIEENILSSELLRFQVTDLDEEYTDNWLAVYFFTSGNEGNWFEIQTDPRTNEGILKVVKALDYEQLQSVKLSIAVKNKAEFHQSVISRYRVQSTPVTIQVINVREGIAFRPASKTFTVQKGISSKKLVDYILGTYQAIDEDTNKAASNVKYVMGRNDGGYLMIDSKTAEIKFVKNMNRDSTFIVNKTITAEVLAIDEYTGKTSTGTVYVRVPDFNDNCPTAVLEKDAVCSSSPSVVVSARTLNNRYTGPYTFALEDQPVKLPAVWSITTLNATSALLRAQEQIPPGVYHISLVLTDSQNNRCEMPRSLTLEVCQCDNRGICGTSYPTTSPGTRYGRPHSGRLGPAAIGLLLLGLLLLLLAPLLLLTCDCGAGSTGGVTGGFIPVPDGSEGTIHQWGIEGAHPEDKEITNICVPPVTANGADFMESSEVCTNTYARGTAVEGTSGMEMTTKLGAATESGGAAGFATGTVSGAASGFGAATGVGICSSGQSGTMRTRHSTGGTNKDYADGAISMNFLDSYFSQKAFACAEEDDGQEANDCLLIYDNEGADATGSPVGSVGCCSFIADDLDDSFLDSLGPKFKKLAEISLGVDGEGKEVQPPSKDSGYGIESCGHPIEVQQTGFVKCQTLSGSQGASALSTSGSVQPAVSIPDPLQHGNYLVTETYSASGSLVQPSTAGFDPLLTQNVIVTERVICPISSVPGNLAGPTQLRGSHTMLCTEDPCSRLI
Vif inh = blocks HIV Vif function | HEK293T cells, Vif self-association by quenched fluorescence, imaging, 24 h | inhibition, % at 7.49 µM | 0.35% of 340,000 active | AID 602346; in the data active means inhibition above about 50%, passing the limit was not always enough; inconclusive means no clear call, values can overlap the other calls; inactive means below about 31%
Numbers without * were called inactive; i = inactive; ? = inconclusive; . = no result given; + = active, no number; ! = a repeat was not active. A selection: hits, their analogues and other compounds. The true share with any hit is near 1.7%.

SMILES	Myeloid diff 2	T cell modulator	Pemphigus Ab inh	Vif inh
COc1ccc(CN(C(=O)Cn2nnc(-c3ccc(C)o3)n2)C(C(=O)NCC2CCCO2)c2ccco2)cc1 (stereo unspecified)	i	192	86	71*
CCN1/C(=C/C(C)=C/c2sc3ccccc3[n+]2CC)Sc2ccccc21	?	320	23*	-6
Nc1cnc(Nc2ccc(Br)cc2)nc1N	+	123	99	-8
O=C(NCCN1CCC(n2c(=O)[nH]c3ccccc32)CC1)c1ccncc1	i	.	.	.
O=C(Cc1ccccc1)NCc1n[nH]c(=S)n1-c1ccccc1	i	298	12*	0
CSCCC(NC(=O)C1CCC(C)CC1)C(=O)OCC(=O)c1ccc(Cl)cc1 (stereo unspecified)	i	201	3.8*	-3
CCN(CC)c1c(C)nc2ccc(C(=O)Nc3cc(-c4ccccc4)ccc3OC)cn12	i	.	.	-21
Cc1cc(C)n(C(C)Sc2ccccc2)n1 (stereo unspecified)	i	590	103	.
O=C(NCc1cc(C(F)(F)F)ccc1Cl)c1cccc2c1C(=O)c1ccc(N3CCC(N4CCCCC4)CC3)cc1S2(=O)=O	+	.	.	9
Cc1nc2ccccc2cc1C(=O)N/N=C/c1cccs1	i	0.0*	87	-10
O=C(CSC1=Nc2ccccc2C2CC=NN12)Nc1ccc(F)cc1Cl (stereo unspecified)	i	175	30*	-10
CSc1ccc(CN(C)C(=O)c2cc3ccccc3o2)cc1	i	407	.	19
CCN1C(=O)[C@@H]2Cc3c([nH]c4ccccc34)C(c3cc(OC)c(OC)c(OC)c3)N2C1=S (stereo partly specified)	+	138	101	10
C#CCOCCOCCOCCNc1nc(N2CCN(C(=O)CCCCCCCCCCNC(=O)[C@H]([C@@H](C)CC)n3cc(CCCCCN)nn3)CC2)nc(N2CCN(C(=O)CCCCCCCCCCNC(=O)[C@H](CO)n3cc(CCCCCN)nn3)CC2)n1	i	387	115	96*
CC(C)(C)OC(=O)N1CCC(Cc2cc(-c3ccccc3)no2)(C(=O)O)CC1	i	550	104	-2
COc1ccc(-c2ccnc3[nH]n(-c4ccccc4)c(=O)c23)cc1	+	227	87*	9
COC(=O)C1=CNC=C(C(=O)OC)C1c1ccc(Cl)cc1	+	426	.	-6
CC(C)C(c1nnnn1Cc1ccc2c(c1)OCO2)N1CCN(C)CC1 (stereo unspecified)	i	210	.	66*
CCC1=NN2C(=N)/C(=C\c3ccc(OCc4cc(=O)n5nc(CC)sc5n4)c(OC)c3)C(=O)N=C2S1	i	.	62*	-4
CCn1c2ccccc2c2cc(NC(=O)CSc3nnc(-c4ccccc4)o3)ccc21	+	203	95	8
Cc1c(NC(=O)C(C)OC(=O)c2sc3ccccc3c2Cl)c(=O)n(-c2ccccc2)n1C (stereo unspecified)	i	186	86	108*
CSc1nc2nccc(-c3ccc(-c4ccccc4)cc3)n2n1	i	242	96	-12
CCc1nc2ccc(C(=O)NCC3CCCCC3)cn2c1N(CCC(C)C)CCN(C)C	i	.	.	17
Cc1ccc2c(c1)c(C)cc[n+]2Cc1ccccc1	+	179	97	-2
CNc1nnc(SCC(=O)N2c3ccccc3NC(=O)CC2C)s1 (stereo unspecified)	i	582	102	5
SMILES	Myeloid diff 2	T cell modulator	Pemphigus Ab inh	Vif inh
Cc1ccc(C(=O)OCC(=O)NC2CCCC(C)C2C)cc1S(=O)(=O)N1CCCCC1 (stereo unspecified)	i	218	90	-3
COC(=O)c1cc2ccccc2c(-c2c(OC)c(C(=O)OC)cc3ccccc23)c1OC	+	908	.	-21
CCN(CC)c1ccc2c(Cl)c(Br)c(=O)oc2c1	+	739	.	?
CCN(Cc1ccccc1)C(=O)c1[nH]c2ccc(OC)cc2c1C	i	.	105	2
CCCCCC1C(C(=O)OCC)C(=O)NC1(C(=O)OCC)C(=O)OCC (stereo unspecified)	i	.	96	25
COc1ccc(-c2sc3cc4c(cc3c2-c2ccc(OCCN3CCCCC3)cc2)OCO4)cc1	+	.	110	-6
CCN(CC(=O)Nc1ccc(Br)cc1)CC(=O)Nc1cc(C)on1	i	.	66*	12
COc1ccc(CC(=O)Nc2cccc(C(=O)NN3C(=O)c4ccccc4C3=O)c2C)cc1	i	114	14*	2
Cc1ccc2cc(NC(=O)C3(C)CCN3C(C)C)ccc2n1 (stereo unspecified)	i	.	.	?
CCOc1ccc(NS(=O)(=O)c2cc(C(=O)N3CCCC3)ccc2Cl)cc1	i	222	?	13
COC(=O)CSc1nnc(-c2ccc(NS(=O)(=O)c3ccccc3)cc2)o1	+	229	96	13
CN(C)c1ccc(/C=C2\C(=N)N3N=C(CC(=O)N4CCCCC4)SC3=NC2=O)cc1	+	552	752	.
O=C(O)COCC(=O)N1CCCN(c2ccc(C(F)(F)F)cn2)CC1	+	217	126	-2
Cc1ccc(S(=O)(=O)N2CCCCC2)cc1NC(=O)c1cncc(Br)c1	i	.	91	.
CCCN(CC(=O)Nc1ccc(F)c(F)c1F)C(=O)C1=COCCO1	i	740	101	.
CCN(CC)C(=O)CSc1nc2ccccc2c(=O)n1OC(C)C	+	470	102	11
CCCc1cc(=O)oc2c3c(cc(OCC(=O)N4CCC(C(=O)O)CC4)c12)OC(C)(C)CC3	i	.	.	-1
C/C(=N\NC(=O)CNC(=O)c1ccc(F)cc1)c1ccco1	i	185	96	73*
CC(=O)C1=C(O)C(CSCc2ccccc2)N(C)C1=O (stereo unspecified)	i	.	97	-4
COc1ccccc1C(=O)NC(CCSC)C(=O)OCC(=O)N1CCCC1=O (stereo unspecified)	i	407	98	-4
CC(=O)N1CCc2cc(S(=O)(=O)CCC(=O)N3CCN(c4ccccc4F)CC3)ccc21	?	282	107	16
O=C(NCc1cccc(F)c1)c1cccc2c1C(=O)c1ccc(N3CCCC3)cc1S2(=O)=O	i	195	.	7
O=C(COc1ccc(Cl)cc1)Nc1ccc(N2CCN(C(=O)c3ccco3)CC2)cc1	i	320	72*	-6
COc1ccc(CCC(=O)OCc2csc(CC(=O)Nc3ccccc3C)n2)cc1	+	458	.	1
CC1Cc2nc(SCC(=O)Nc3ccc4c(c3)OCO4)n(CCc3ccccc3)c(=O)c2S1 (stereo unspecified)	i	321	102	-8
Cc1cccc2cc(C#N)c(SCC(=O)Nc3ccccc3N3CCOCC3)nc12	+	0	100	8
CCCNC(=O)/C(C#N)=C1\N=C(NC(=O)c2ccco2)c2ccccc21	i	363	103	1
CC(=O)c1c(C)[nH]c(C(=O)OCC(=O)NCc2ccc3c(c2)OCO3)c1C	+	337	96	-11
Cc1ccc(NC(=O)CSc2nnc(NC(=O)c3ccco3)s2)cc1	i	306	5.9*	5
